# Assay outcomes (PubChem)
# Shown are actives, neighbours in structure and some others; about 1.4% of the full set was active somewhere.
# Avidin bead fluor: avidin bead compound fluorescence profile. Avidin beads, compound fluorescence 488/530 nm, flow cytometry; stronger effect = higher value. fluorescence (KMESF) at 10 µM. 220,000 compounds, 0.38% hits. AID 1775; in the data active = fluorescence above about 47
# PMI act satM6P: PMI (human) activation, high substrate. activation factor at 20 µM. coupled PMI enzyme assay, resazurin fluorescence, 20 min; stronger effect = higher value; 1 = untreated enzyme, 0 = substrate-free blank. 190,000 compounds, 0.34% hits. P34949;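 active = activation factor of 2 or more at 20 µM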
# Target sequence (P34949 whole entry, looked up): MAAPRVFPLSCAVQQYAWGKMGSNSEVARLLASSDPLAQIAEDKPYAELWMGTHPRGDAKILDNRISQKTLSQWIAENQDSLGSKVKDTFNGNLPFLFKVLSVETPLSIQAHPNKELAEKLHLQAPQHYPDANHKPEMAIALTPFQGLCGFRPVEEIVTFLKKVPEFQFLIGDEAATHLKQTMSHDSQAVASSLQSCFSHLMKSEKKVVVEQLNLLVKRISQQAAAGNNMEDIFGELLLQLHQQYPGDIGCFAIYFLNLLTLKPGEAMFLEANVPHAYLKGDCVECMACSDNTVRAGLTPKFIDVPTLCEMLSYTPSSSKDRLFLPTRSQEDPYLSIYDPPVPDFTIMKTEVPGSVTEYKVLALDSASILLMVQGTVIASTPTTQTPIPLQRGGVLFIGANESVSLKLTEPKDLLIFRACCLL
#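 Material: human phosphomannose isomerase with PGI, G6PDH, diaphorase coupling enzymes / Reagent: Man-6-P substrate 1.0 mM / Dosing: single compound dose of 20 µM, 1% DMSO final / Incubation: enzyme reaction with compound 20 min at room temperature / Signal: resorufin fluorescence (Ex 544/Em 590 nm) from resazurin via diaphorase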
# Diaph act CS: diaphorase activation or chemical reduction counter-screen; Diaphorase/resazurin coupled assay, resorufin fluorescence, 16 min; stronger effect = higher value; 1 = vehicle wells, 0 = NADH-free wells; activation factor at 20 µM; 190,000 compounds, 0.005% hits;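 active = diaphorase activity raised at least twofold by the compound at 20 µM; inactive = activation factor below 2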
#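 Material: Clostridium kluyveri diaphorase, purified enzyme; Quantity: enzyme 0.07 U/mL final; Medium: HEPES pH 7.4 buffer with MgCl2 and Tween 20; Dosing: single compound dose of 20 µM, 1% DMSO final; Schedule: 16 min reaction at room temperature; Measured by: red resorufin fluorescence at 544/590 nm excitation/emission.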
# GSH fluor: compound fluoresces at 488/530 nm on GSH beads; GSH beads flow cytometry, compound fluorescence 488/530 nm; stronger effect = higher value; fluorescence (KMESF) at 10 µM; 190,000 compounds, 0.25% hits; in the data active = fluorescence above about 89;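 note: glutathione beads carrying GST-tagged Bcl family fusion proteins plus one bare bead set; values are compound well signal with DMSO vehicle wells as background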
# NCF1 inh: blocks human p47phox regulatory protein of NADPH oxidases; AID 1274; inhibition, % at 24.7 µM; 220,000 compounds, 0.53% hits; p47phox/p22phox peptide binding, fluorescence polarization, 2 h;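 active = inhibition above about 30%, limit read from the data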;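 note: 0% = p47phox with labelled peptide and 100% = labelled peptide alone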
# PMI activator: increases human mannose-6-phosphate isomerase activity; P34949; purified human PMI, coupled resazurin fluorescence, 20 min; stronger effect = higher value; 1 = vehicle control, 0 substrate-free wells; activation factor at 20 µM; 190,000 compounds, 0.005% hits;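 active = activation factor of 2 or more at 20 µM, relative to plate controls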
# * = called active by the depositor; · = no result shown.
SMILES,Avidin bead fluor,PMI act satM6P,Diaph act CS,GSH fluor,NCF1 inh,PMI activator
Cc1cc(C)c(OCC(=O)Nc2ccccc2N2CCOCC2)c(C)c1,12,0.9,0.8,9,41.4*,1
CC1CCC(C(C)C)C(OC(=O)Cn2c(-c3ccc(Br)cc3)[n+](C)c3ccccc32)C1 (centres undefined),9,1,1,14,9.5,1.1
NC(=O)c1cc(N)ccc1N1CCCC1,9,0.6,0.7,10,140.3*,0.8
COc1ccc(CNC(=O)C2CCN(S(C)(=O)=O)CC2)c(OC)c1,22,1.1,1,15,-6.7,0.9
O=C(O)C1C2CCC(C2)C1C(=O)NCc1ccco1 (centres undefined),8,0.9,0.8,5,-5.7,0.9
COc1ccc(NC(=S)N(CCc2nc3cc(C)c(C)cc3[nH]2)Cc2cccnc2)cc1,9,1,0.9,19,-13.6,0.8
CN(Cc1cnn(C)c1)Cc1nc(Cc2ccccc2Cl)no1,8,1,0.9,9,42.9*,1
CCN(CC)S(=O)(=O)c1cc(NC(=O)CSc2nnc(-c3cccs3)o2)ccc1C,11,0.9,0.9,9,51.9*,1
COC(=O)CSc1nc(NC(C)C)nc(N2CCOCC2)n1,14,1,1,34,-12.0,1
Clc1ccc(-c2nc3n(n2)Cc2ccccc2-3)cc1,22,1,1,16,-7.9,1.1
CSc1cccc(-n2cc(-c3ccc4c(c3)OCO4)[nH]c2=O)c1,9,2.1*,0.7,11,-6.5,1.5
Cc1cc2c(ncn2C(C)C)c(NS(=O)(=O)c2ccc(F)cc2)c1C,12,1,1,9,1.5,1.1
O=C1c2ccccc2C(=O)N1CCN1CCOCC1,233*,1,0.9,20,-4.9,1
CCn1c(SCc2nc3cc(OC)c(OC)cc3c(=O)[nH]2)nc2ccccc21,10,1,1,13,-11.2,1
CCCCNS(=O)(=O)c1cccc(S(=O)(=O)N2CCCC2)c1,28,1,1,24,-6.8,1.1
CCn1nc(C)c(C(=O)Nc2cc(Oc3cc(C)cc(C)c3)cc([N+](=O)[O-])c2)c1C,3,0.8,0.8,32,-0.6,0.8
Cc1cc(N2CCCCC2)nc(N2CCOCC2)n1,111*,0.9,0.9,35,-8.7,1
Cc1ccnc2nc(C(=O)N3CCN(c4ccc(F)cc4)CC3)nn12,5,1.1,0.9,249*,-23.2,1.1
Cc1ccc(NC(=O)Cn2c(O)c(N=NC(=O)c3cc([N+](=O)[O-])ccc3O)c3ccccc32)cc1,5,·,·,·,-19.2,·
CCOC(=O)N1CCN(S(=O)(=O)c2ccc3[nH]c(=O)oc3c2)CC1,9,·,·,·,0.1,·
COc1ccc(C(CC(=O)Nc2nccs2)n2cccc2)cc1 (centres undefined),49*,1,0.8,12,0.2,1
Cc1ccc(N2CCN(C(=O)c3ccccc3)CC2)c(C)c1,11,0.9,0.9,6,91.5*,0.8
Cc1cc(C)c(S(=O)(=O)N(C)CC(N)=O)c(C)c1,12,1.1,1.1,31,62.6*,1.1
Cc1cc(C)c(S(=O)(=O)NCC2CCC(C(=O)NCCCN3CCOCC3)CC2)c(C)c1 (centres undefined),14,1,1,9,39.5*,1
CCOc1cc(/C=C2\C(=O)N(CCc3ccc(OC)c(OC)c3)C(C)=C2C(=O)OC)ccc1O,12,0.5,0.7,13,53.2*,0.8
SMILES,Avidin bead fluor,PMI act satM6P,Diaph act CS,GSH fluor,NCF1 inh,PMI activator
CCOC(=O)Cn1c(=S)[nH]c2c(oc3ccc(Cl)cc32)c1=O,15,1.1,0.6,28,-7.1,1
COc1ccc(C(CC(=O)Nc2cc(OC)cc(OC)c2)n2cccc2)cc1 (centres undefined),15,0.9,0.7,11,-26.1,0.8
CCOC(=O)CCC(=O)Nc1ccc(S(=O)(=O)N2CCC(C)CC2)cc1,6,0.9,0.8,29,31.0*,1
CN(C)c1ccc(NC(=O)c2cccc(N3C(=O)CCC3=O)c2)cc1,15,0.8,0.8,7,-3.1,0.9
Cc1cc(O)c(/C=N/Nc2ccccc2Cl)c(=O)o1,15,2.2*,0.8,17,1.8,1.4
COc1cc(SC)ccc1C(=O)Nc1ccccc1C#N,5,0.8,0.8,35,-20.1,0.8
